The source made the active and inactive calls. The calls are words filed in the database; no cut-off is given here.
Assays:
518A2 [1] = assay: Antiproliferative activity against human 518A2 cells after 72 hrs by MTT assay; assay type: functional, cell-based
Summary of the method: (§1)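 MTT read-out after 72 h of continuous exposure. Viability is expressed as percentage of viable cells relative to untreated controls. IC50 comes from dose-response curves. Values are means±SD of four independent experiments (two for some entries). DMSO was below 1%, with vehicle controls at equal DMSO. Precipitation was excluded spectrometrically and microscopically.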

HT-29 [2] = assay: Antiproliferative activity against human HT-29 cells after 72 hrs by MTT assay; assay type: functional, cell-based; details: HT-29, 72 h; summary of the method: as §1
A2780 [3] = assay: Antiproliferative activity against human A2780 cells after 72 hrs by SRB assay; assay type: functional, cell-based; details: A2780, 72 h
Summary of the method: (§2)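 Ovarian A2780 and cisplatin-resistant A2780cis cells were exposed for 72 h and stained with SRB. IC50 comes from dose-response curves, as means±SD of three independent experiments. Final DMSO was below 1%, with matched vehicle controls.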

[4] = Antiproliferative activity against human A2780cis cells after 72 hrs by SRB assay; assay type: functional, cell-based; summary of the method: as §2
DLD-1 = assay: Antiproliferative activity against human DLD1 cells after 72 hrs by MTT assay; assay type: functional, cell-based; details: DLD-1, 72 h; summary of the method: as §1
EA.hy 926 [5] = assay: Antiproliferative activity against human EAhy926 cells after 72 hrs by MTT assay; assay type: functional, cell-based; details: EA.hy 926, 72 h; summary of the method: as §1
PANC-1 = assay: Antiproliferative activity against human PANC1 cells after 72 hrs by MTT assay; assay type: functional, cell-based; details: PANC-1, 72 h; summary of the method: as §1
[6] = Antiproliferative activity against human KB-V1/Vbl cells after 72 hrs by MTT assay; assay type: functional, cell-based; summary of the method: as §1
[7] = Antiproliferative activity against human MCF7/Topo cells after 72 hrs by MTT assay; assay type: functional, cell-based; summary of the method: as §1
EA.hy 926 [8] = assay: Antiangiogenic activity against human EAhy926 cells assessed as inhibition of tube formation on matrigel at 100 nM after 24 hrs by light microscopic analysis; assay type: functional, cell-based
Summary of the method: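 Ea.Hy926 endothelial hybrid cells were seeded on matrigel with compound and examined for tubular/cord-like network formation versus untreated controls. Viability under the same conditions was checked in parallel by MTT to exclude cytotoxic effects.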

EA.hy 926 [9] = assay: Cytotoxicity against human EAhy926 cells at 100 nM after 24 hrs by MTT assay relative to control; assay type: cell-based; details: ea.hy 926, 24 h, 0.1 µM
HT-29 [10] = assay: Cell cycle arrest in human HT-29 cells assessed as accumulation of cells at sub G1 phase at 100 nM after 24 hrs by propidium iodide staining-based flow cytometric analysis (reference value: 1.2 +/- 0.3%); assay type: functional
HT-29 [11] = assay: Cell cycle arrest in human HT-29 cells assessed as accumulation of cells at sub G1 phase at 250 nM after 24 hrs by propidium iodide staining-based flow cytometric analysis (reference value: 1.2 +/- 0.3%); assay type: functional
HT-29 [12] = assay: Cell cycle arrest in human HT-29 cells assessed as accumulation of cells at sub G1 phase at 350 nM after 24 hrs by propidium iodide staining-based flow cytometric analysis (reference value: 1.2 +/- 0.3%); assay type: functional
HT-29 [13] = assay: Cell cycle arrest in human HT-29 cells assessed as accumulation of cells at G1 phase at 100 nM after 24 hrs by propidium iodide staining-based flow cytometric analysis (reference value: 75.1 +/- 1.1%); assay type: functional
HT-29 [14] = assay: Cell cycle arrest in human HT-29 cells assessed as accumulation of cells at G1 phase at 250 nM after 24 hrs by propidium iodide staining-based flow cytometric analysis (reference value: 75.1 +/- 1.1%); assay type: functional
HT-29 [15] = assay: Cell cycle arrest in human HT-29 cells assessed as accumulation of cells at G1 phase at 350 nM after 24 hrs by propidium iodide staining-based flow cytometric analysis (reference value: 75.1 +/- 1.1%); assay type: functional
HT-29 [16] = assay: Cell cycle arrest in human HT-29 cells assessed as accumulation of cells at S phase at 100 nM after 24 hrs by propidium iodide staining-based flow cytometric analysis (reference value: 12.3 +/- 0.4%); assay type: functional
HT-29 [17] = assay: Cell cycle arrest in human HT-29 cells assessed as accumulation of cells at S phase at 250 nM after 24 hrs by propidium iodide staining-based flow cytometric analysis (reference value: 12.3 +/- 0.4%); assay type: functional
HT-29 [18] = assay: Cell cycle arrest in human HT-29 cells assessed as accumulation of cells at S phase at 350 nM after 24 hrs by propidium iodide staining-based flow cytometric analysis (reference value: 12.3 +/- 0.4%); assay type: functional
HT-29 [19] = assay: Cell cycle arrest in human HT-29 cells assessed as accumulation of cells at G2/M phase at 100 nM after 24 hrs by propidium iodide staining-based flow cytometric analysis (reference value: 11.4 +/- 1.4%); assay type: functional
HT-29 [20] = assay: Cell cycle arrest in human HT-29 cells assessed as accumulation of cells at G2/M phase at 250 nM after 24 hrs by propidium iodide staining-based flow cytometric analysis (reference value: 11.4 +/- 1.4%); assay type: functional
HT-29 [21] = assay: Cell cycle arrest in human HT-29 cells assessed as accumulation of cells at G2/M phase at 350 nM after 24 hrs by propidium iodide staining-based flow cytometric analysis (reference value: 11.4 +/- 1.4%); assay type: functional
518A2 [22] = assay: Induction of apoptosis in human 518A2 cells at 100 nM after 24 hrs by TUNEL assay relative to control; assay type: functional
Tubulin (Homo sapiens) = Tubulin (Homo sapiens) (UniProt P68371+Q9H4B7+P0DPH7+P68366+Q13509+Q71U36+P04350+Q3ZCM7+P07437+P68363+Q9BQE3+Q6PEY2+Q13885+Q9BVA1+Q9BUF5); assay: Induction of microtubule disruption in human 518A2 cells at 100 nM after 3 hrs by DAPI staining-based fluorescence microscopic analysis; assay type: cell-based
Summary of the method: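 Microtubule organization in 518A2 melanoma cells was checked by tubulin immunofluorescence staining after 3 h exposure to 100 nM, with DAPI as the nuclear counterstain. Images come from two independent experiments.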

518A2 [23] = assay: Effect on F-actin in human 518A2 cells assessed as thick stress fibers formation at 100 nM after 3 hrs by DAPI staining-based fluorescence microscopic analysis; assay type: cell-based
Summary of the method: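 518A2 melanoma cells were treated with 100 nM for 3 h. Filamentous actin was fluorescence-labelled, nuclei were counterstained with DAPI, and the cells were imaged by fluorescence microscopy. Images come from two independent experiments.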

518A2 [24] = assay: Antimigratory activity against human 518A2 cells at 50 nM after 48 hrs by wound healing assay; assay type: functional, cell-based
Chorioallantoic membrane [25] = assay: Antiangiogenic activity in Leghorn chicken embryo chorioallantoic membrane assessed as disruption of smaller blood vessels at 5 nmol after 6 hrs by light microscopic analysis; assay type: functional, tissue-based; details: Gallus gallus
Summary of the method: (§3)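 Fertilized chicken eggs, CAM assay. Compound was applied topically into a small silicon foil ring placed on the CAM. The membrane and its extraembryonal blood vessels were monitored over 24 h, with observations at 6 h and 24 h post application.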

Chorioallantoic membrane [26] = assay: Antiangiogenic activity in Leghorn chicken embryo chorioallantoic membrane assessed as induction of hemorrhages at 5 nmol after 6 hrs by light microscopic analysis; assay type: functional, tissue-based; details: Gallus gallus; summary of the method: as §3
Chorioallantoic membrane [27] = assay: Antiangiogenic activity in Leghorn chicken embryo chorioallantoic membrane assessed as induction of hemorrhages at 5 nmol after 24 hrs by light microscopic analysis; assay type: functional, tissue-based; details: Gallus gallus; summary of the method: as §3
Chorioallantoic membrane [28] = assay: Antiangiogenic activity in Leghorn chicken embryo chorioallantoic membrane assessed as reduction in diameter of main blood vessel at 5 nmol after 24 hrs by light microscopic analysis; assay type: functional, tissue-based; details: Gallus gallus; summary of the method: as §3
Chorioallantoic membrane [29] = assay: Antiangiogenic activity in Leghorn chicken embryo chorioallantoic membrane assessed as reduction in blood vessel area at 5 nmol after 6 hrs by light microscopic analysis relative to control; assay type: functional, tissue-based; parameters: scale not given: the % may be the effect or the level left; details: Gallus gallus
Summary of the method: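 The CAM assay was run with topical application into a silicon foil ring atop the CAM of fertilized chicken eggs. Area covered by blood vessels was quantified by fractal analysis relative to control.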

Chorioallantoic membrane [30] = assay: Antiangiogenic activity in Leghorn chicken embryo chorioallantoic membrane assessed as effect on blood vessel length at 5 nmol after 6 hrs by light microscopic analysis; assay type: functional, tissue-based; details: Gallus gallus; summary of the method: as §3
A2780 [31] = assay: Antivascular activity against human A2780 cells xenografted in nude mouse assessed as tumor discoloration at 200 mg/kg administered on every other day and measured after 24 hrs; assay type: functional, organism-based; details: in the assay text read “administered as single dose” for “administered on every other day”
Summary of the method: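 Mice bore A2780 tumor xenografts. Compound was formulated in tween80/ethanol (1:1) and injected as single doses. Tumors were inspected for discoloration as a sign of vascular disruption, and treated tumors were examined histologically for hemorrhage and necrosis.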

Chorioallantoic membrane [32] = assay: Antiangiogenic activity in Leghorn chicken embryo chorioallantoic membrane assessed as disruption of smaller blood vessels at 5 nmol after 24 hrs by light microscopic analysis; assay type: functional, tissue-based; details: Gallus gallus; summary of the method: as §3

IC50 (HT-29 [2]): 110 nM
IC50 (A2780 [3]): 14.8 nM
IC50 (DLD-1): 2.6 nM
IC50 (PANC-1): < 0.1 nM
Activity (Tubulin (Homo sapiens)): Active
SMILES: N#CC1=C(N)Oc2c(ccc3ccccc23)C1c1cccc(C#N)c1 (stereo unspecified)
Activity (518A2 [1]): Dose-dependent effect
IC50 (518A2 [1]; 518A2, 72 h): < 0.1 nM
IC50 [4]: 17.9 nM
IC50 (EA.hy 926 [5]): 4.3 nM
IC50 [6]: < 0.1 nM
IC50 [7]: 0.41 nM
Activity (EA.hy 926 [8]): Active
Activity (EA.hy 926 [9]): > 68%
Activity (HT-29 [10]): 4.2%
Activity (HT-29 [11]): 11.8%
Activity (HT-29 [12]): 10.6%
Activity (HT-29 [13]): 51%
Activity (HT-29 [14]): 59.6%
Activity (HT-29 [15]): 60.5%
Activity (HT-29 [16]): 25.1%
Activity (HT-29 [17]): 18.5%
Activity (HT-29 [18]): 15.6%
Activity (HT-29 [19]): 19.7%
Activity (HT-29 [20]): 10.1%
Activity (HT-29 [21]): 13.3%
Activity (518A2 [22]): 69.4%
Activity (518A2 [23]): Active
Activity (518A2 [24]): Active
Activity (Chorioallantoic membrane [25]): Active
Activity (Chorioallantoic membrane [26]): Active
Activity (Chorioallantoic membrane [27]): inactive
Activity (Chorioallantoic membrane [28]): Active
Activity (Chorioallantoic membrane [29]): 56%
Activity (Chorioallantoic membrane [30]): Active
Activity (A2780 [31]): inactive
Activity (Chorioallantoic membrane [32]): inactive
